Experimental data: PubChem BioAssay AID686939 (The Scripps Research Institute Molecular Screening Center, 2013)
Among all 3,500 compounds or so, about 1,400 (40%) were called active. The set was probably picked from earlier hits. Not all results are given here. Unmarked numbers belong to inactive results.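 How the source made its calls: active means activation above the solvent-only control well mean plus 3 SD, averaged across control plates (cut at about 5.2% in these data); inactive means the rest.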

assay: GAL4-VP16 luciferase reporter activation, counter-screen for SMARCA2 (BRM) activator project, cell-based, pG5luc, luminescence, high throughput (AID 686939); settings: HEK293 GAL4-VP16 pG5luc reporter, at 9.1 µM, active compounds read high, scaled: DMSO wells 0%, SAHA wells 100%
In short: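 System: 293 cells carrying GAL4-VP16 plus UAS-luciferase reporter. Quantity: 2,500 transfected 293 cells per well. Incubation: 24 h exposure, 37 °C, 5% CO2, One-Glo 15 min RT. Technique: luciferase luminescence after One-Glo reagent addition. Benchmarks: DMSO and SAHA.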

Row | SMILES | activation
1 | CCOc1cc(NC(=S)NCCCOC)c(OCC)cc1NC(=O)c1ccco1 | -0.82%
2 | CC(C)Cc1nnc(NC(=O)CCNC(=O)c2ccccc2Cl)s1 | -0.47%
3 | CC(C)C[C@H]1CNC(=O)C(=O)N1C[C@H]1CCCN1C[C@H](Cc1ccc(O)cc1)N1C[C@H](CC(C)C)N(CC2CCCCCC2)C(=O)C1=O | 0.47%
4 | CCCn1c(=O)c2ccccc2n2c(SCC(=O)/C(C#N)=C(\C)N)nnc12 | -0.93%
5 | COc1ccc(N=C(C)c2sc3ccccc3c2O)cc1 | 6.57% (active)
6 | O=C(NCC1CCCO1)c1cc2c(s1)CCCC2 (stereo not given) | 10.9% (active)
7 | Cc1ccc(NC(=O)C(=O)NCc2ccco2)c(C)c1 | 5.75% (active)
8 | O=C(O)c1cccc(N=NN2CCCCCC2)c1 | 13.9% (active)
9 | CCc1ccc[n+](-c2nc([O-])sc2C=O)c1 | 0.22%
10 | Cc1nnc(NC(=O)Cn2c(=O)sc3ccccc32)s1 | 0.78%
11 | Cc1ccc(S(=O)(=O)NC(C)C(=O)NCc2ccc(Cl)cc2)cc1 (stereo not given) | -0.12%
12 | CCC1CCC/C1=N\NC(=O)c1ccc(Cl)cc1 (stereo not given) | 0.4%
13 | CCCCNC(=O)C1CCC(CNS(=O)(=O)c2ccc(NC(C)=O)cc2)CC1 (stereo not given) | 0.63%
14 | CCCCCCOC(=O)NCC(O)c1ccccc1 (stereo not given) | 9.46% (active)
15 | Cc1ccc(S(=O)(=O)c2c[nH]c3ccc(Cl)cc3c2=O)cc1 | -0.72%
16 | Cc1ccc(C(=O)NNC(=O)c2cccs2)cc1 | 6.36% (active)
17 | CC(=O)c1sc(N/N=C\c2ccc(C)cc2)nc1C | 6.19% (active)
18 | CCOC(=O)Nc1ccc(NC(=O)OCC)cc1 | 2.67%
19 | CCCC(=O)N1c2ccc(-c3csc(N)n3)cc2CC1C (stereo not given) | 13.6% (active)
20 | Cc1ccnc(Nc2nc3ccccc3s2)n1 | 3.74%
21 | COc1ccc(C(=O)N/N=c2\oc3ccccc3cc2C(N)=O)cc1 | 2.08%
22 | Cc1cc(C(=O)NNC(=S)Nc2ccccc2C)cs1 | 8.68% (active)
23 | COc1ccc(CC2c3cc(OC)c(OC)cc3CC[N+]2(C)CCC(=O)OCCCCCOC(=O)CC[N+]2(C)CCc3cc(OC)c(OC)cc3C2Cc2ccc(OC)c(OC)c2)cc1OC (stereo not given) | 1.23%
24 | CC(=O)Nc1ccc(Nc2c3ccccc3nc3ccccc23)cc1 | 1.5%
25 | Oc1cccc2ccc(/C=C/c3ccc(Br)s3)nc12 | 8.85% (active)
26 | COc1ccc(C(=O)Nc2ccc3c(c2)OCO3)cc1OC | 10.2% (active)
27 | COC(=O)C1C(=O)c2c([nH]c(C(=O)OCCSC)c2C)CC1C (stereo not given) | 11.8% (active)

Row | SMILES | activation
28 | O=C(N[C@H]1CC[C@H](CC(=O)N2CCCCC2)O[C@@H]1CO)c1cccc(F)c1 | 0.09%
29 | CCCCn1nnnc1C(c1cc2ccccc2o1)N(C)Cc1ccc(Cl)c(Cl)c1 (stereo not given) | 1.67%
30 | Cc1ccsc1-c1nc(CSCC(=O)NCCN2CCCC2)c(C)o1 | 0.41%
31 | COc1ccc2ccccc2c1CNCc1ccccn1 | 4.06%
32 | COC(=O)c1ccc(/C=C2/C(=O)Oc3ccccc32)cc1 | -0.16%
33 | COc1ccc(Cn2c(C)c(C)c(C#N)c2NC(=O)Nc2ccc(F)cc2)cc1 | -0.19%
34 | COc1c(O)cc2oc(-c3ccc(O)c(O)c3)cc(=O)c2c1O | 12.4% (active)
35 | Cc1ccccc1C#CC1=CC(=O)CC(C)(C)C1 | 1.83%
36 | FC(F)(F)c1cccc(-c2nc3ccccc3n2C(c2ccccc2)c2nc3ccccc3[nH]2)c1 (stereo not given) | 4.89%
37 | O=C(c1cc(-c2ccc(O)cc2)on1)N1CCOCC1 | 6.96% (active)
38 | O=C(Nc1ccc(F)cc1)c1cc2c(s1)CCCC2 | 10.8% (active)
39 | Cc1nc(N=C(N)N)nc2c(C)cccc12 | 0.25%
40 | Cc1cccc(CSc2ccc(-c3cccs3)nn2)c1 | 3.46%
41 | CN(C)CCNC(=O)c1ccc(Cl)c2cc3ccccc3nc12 | 10.7% (active)
42 | CCN(CC)CCNC(=O)c1ccc(NC(=O)c2cc(-c3ccncc3)nc3ccccc23)cc1 | 1.61%
43 | COC(=O)c1sc(-c2ccc(C(C)(C)C)cc2)cc1NC(=O)/C=C/C(=O)O | 4.46%
44 | O=C(Nc1ccc(NC(=O)c2cccs2)cn1)c1ccco1 | 11.6% (active)
45 | O=C(NC1CCCC1)C(=O)c1c[nH]c2ccccc12 | 6.44% (active)
46 | CCc1c(C)c2ccc(OC3CCCCC3=O)cc2oc1=O (stereo not given) | 2.57%
47 | COc1ccccc1C1=Nc2cccc3cccc(c23)N1 | 2.12%
48 | CN(C)c1nc(=Nc2cccc(Cl)c2)ss1 | 1.47%
49 | CCCCc1ccc(NC(=S)N2CCCC(CO)C2)cc1 (stereo not given) | 10.3% (active)
50 | COc1ccc(-c2csc(Cc3nc(O)cs3)n2)cc1 | 19.6% (active)
51 | Cc1cc(C)nc(Nc2n[nH]c(-c3ccccc3N)n2)n1 | 12.3% (active)
52 | CC(C)(C)C(=O)CSc1nc2ccccc2o1 | 5.87% (active)
53 | COc1ccc(/C=C/C(=O)Nc2ccc(C34CC5CC(CC(O)(C5)C3)C4)cc2)cc1OC | 16.6% (active)
54 | CC(=O)c1cccc(-c2cnc3c(NC=O)cc(-c4ccc(N5CCN(C)CC5)cc4)cn23)c1 | 2.83%

Row | SMILES | activation
55 | Cc1ccc(NC(=O)c2cnc(SCC(=O)NCC3CCCO3)n(C)c2=O)cc1 (stereo not given) | 3.55%
56 | COCn1c(COc2ccccc2)nc2ccccc21 | 3.98%
57 | O=C(C1CCC1)N1CCN(S(=O)(=O)c2ccc([N+](=O)[O-])cc2)CC1 | 0.6%
58 | Cc1ccccc1C1=N/C(=C/c2cccnc2)C(=O)O1 | 0.55%
59 | CCCn1nc(C(=O)Nc2ccc3nc(C)sc3c2)c2ccccc2c1=O | -0.78%
60 | O=C(c1cc(-c2ccccc2O)on1)N1CCCC1 | 9.74% (active)
61 | COc1ccc(-c2cc(-c3ccc(N)cc3)nc(N)c2C#N)cc1OC | 3.72%
62 | Cc1ccc(Nc2nc(Cl)c(C=O)s2)cc1 | 3.07%
63 | Cc1cccc(-n2c(O)c(C=Nc3ccccc3N)c(=O)[nH]c2=O)c1 | 6.14% (active)
64 | CC1(C)CC(=O)C=C(NCCCNC2CCCCC2)C1 | -0.02%
65 | COCC(C)n1c(SCc2ccc(C(=O)OC)o2)nc2ccccc2c1=O (stereo not given) | 2.22%
66 | Cc1ccc(-c2nc3ccc(Cl)cn3c2Cc2ccccc2)cc1 | 5.49% (active)
67 | COc1cccc(-c2nc3cc(C)ccc3o2)c1 | 3.74%
68 | Cc1ccc(C(=O)CSc2ccccc2C(=O)O)cc1 | 6.75% (active)
69 | O=C(Nc1cccc([N+](=O)[O-])c1)N1CCc2ccccc2C1 | 4.55%
70 | Cc1ccc(-c2c(C)n([O-])c3c([n+]2=O)CCC3)cc1 | -0.96%
71 | Cc1ccsc1C(=O)N/N=C/c1ccc([N+](=O)[O-])cc1 | 14.2% (active)
72 | O=C1/C(=C\c2ccc([N+](=O)[O-])cc2)CS(=O)(=O)C/C1=C/c1ccc([N+](=O)[O-])cc1 | -4.02%
73 | COc1ccc(C(=O)NC2=NCCS2)c(OC)c1 | 12.2% (active)
74 | CC(=O)c1ccc(NC(=O)c2sc3nc4n(c(=O)c3c2C)CCCCC4)cc1 | 9.18% (active)
75 | CCCSC(=S)NC1CCS(=O)(=O)C1 (stereo not given) | -1.45%
76 | Cn1sc(=O)c2cc(S(=O)(=O)NC3CC3)ccc21 | 1.24%
77 | CCc1cc2c(=O)c(-c3ccon3)c(N)oc2cc1OC | 5.65% (active)
78 | O=C(O)c1ccc(COc2c(F)c(F)cc(F)c2F)o1 | -0.39%
79 | O=C(CCCc1ccccc1)NCc1ccccc1 | 2.83%
80 | CN(C)CCNC(=O)c1cccc(-c2cnc3c(NC=O)cc(-c4cccc(C(F)(F)F)c4)cn23)c1 | 1.42%
81 | Fc1ccc(/C=N/Nc2nc(-c3cccnc3)nc3ccccc23)cc1 | 8.57% (active)

Row | SMILES | activation
82 | COc1ccc2nc(/N=C(\N)NC(=O)Nc3ccccc3)nc(C)c2c1 | -0.04%
83 | CCOc1cccc2c1OC1(CCCCC1)N1N=C(c3cccnc3)CC21 (stereo not given) | 0.45%
84 | Cc1nc(-c2nnc(SCC(=O)Nc3cc(C(F)(F)F)cc(C(F)(F)F)c3)n2C)cs1 | -1.04%
85 | COc1ccc(S(=O)(=O)NC(C)C(=O)N2CCCCCC2)cc1 (stereo not given) | -0.22%
86 | COc1cc(/C=N/NC(=O)c2ccccc2)ccc1OS(=O)(=O)c1ccccc1 | 0.14%
87 | O=C(CSc1nc2ccccc2[nH]1)c1cccs1 | 13.1% (active)
88 | CCC(C)N(C)C1CCN(C(=S)Nc2ccc(OC)cc2)CC1 (stereo not given) | 1.62%
89 | NS(=O)(=O)c1ccccc1NC(=O)c1c(O)c2ccccc2[nH]c1=O | 14.3% (active)
90 | Cc1ccc(C(=O)Nc2nc3ccc(Cl)cc3s2)o1 | 7.07% (active)
91 | Cc1noc(C)c1S(=O)(=O)N(C)C[C@H]1Oc2c(NC(=O)Nc3ccc4c(c3)OCO4)cccc2C(=O)N([C@H](C)CO)C[C@@H]1C | 0.03%
92 | Cc1cc(C)n2nc(CNS(=O)(=O)c3c(F)c(F)c(F)c(F)c3F)nc2n1 | 1.55%
93 | C1=C(CCNc2ncnc3c2cnn3-c2ccccc2)CCCC1 | 14.9% (active)
94 | Cc1cc(O)c(NC(=O)c2ccc(C)c([N+](=O)[O-])c2)cc1C | 7.82% (active)
95 | C=C1C(=O)[C@]23C[C@H]1CCC2[C@@]1(C)C(C[C@@H]3O)[C@](C)(C(=O)O)CC[C@@H]1O (stereo not given in full) | 1.65%
96 | COc1cccc(C(=O)Nc2nc3ccc(S(C)(=O)=O)cc3s2)c1 | 5.21% (active)
97 | CN(C)C(=S)N=c1ssc(=S)n1Cc1ccco1 | 11.9% (active)
98 | COc1ccc(/C=N/NC(=O)c2cc(-c3cccc(C)c3)nc3ccccc23)cc1O | 7.74% (active)
99 | COc1ccc(C(CNC(=O)c2ccc(S(=O)(=O)Nc3ccccc3F)cc2)N(C)C)cc1 (stereo not given) | -0.57%
100 | Cc1cc2oc3ccc(NCCC4CCCN4C)cc3c(=O)c2cc1C (stereo not given) | 6.3% (active)
101 | CCOC(=O)c1c(C)[nH]c(C2=NNC(=NC(C)COC)SC2)c1C (stereo not given) | 8.27% (active)
102 | N#Cc1ccccc1NC(=O)c1cccc(COc2ccc(Cl)cc2Cl)c1 | 21.9% (active)
103 | COc1ccc(/C(N)=N/OC(=O)Oc2ccccc2)cc1 | -0.09%
104 | Cc1n[nH]c(=O)nc1N/N=C/c1cccs1 | 2.94%
105 | COc1ccc(NC(=O)c2sccc2SCC#N)cc1 | 2.71%
